Results collected from several papers.
Protocols differ between the studies behind these lines.
Target: Tyrosine-protein kinase Fgr (FGR, Homo sapiens, UniProt P09769)

`CN(c1ccnc(CNc2nc(Nc3ccc4c(c3)CC(=O)N4)ncc2C(F)(F)F)n1)S(C)(=O)=O` has a remaining binding of 58% (cell-free assay, competition with immobilised ligand; 1 µM).
The ΔTm of `CCN1CCC2(CC1)NC(=O)c1c(c3ccc(Cl)c(Cl)c3n1C)C2C#N` (racemic) is reported as -0.1 °C (thermal stability, DSF; 10 µM).
The inhibition of `COc1cc2ncnc(Nc3ccc(Oc4ccccc4)c(C)c3C)c2cc1OC` is reported as 93% (enzyme activity, inhibitor; 1 µM).
`O=C1Nc2ccc(Cl)cc2C1=Cc1cc(Cl)c(O)c(Cl)c1` gave a remaining signal of 84.8% (cell-free assay; 0.5 µM).
The inhibition of `CC/C(=N\NC(=O)NCc1cccc(O)c1)c1ccc(O)c(C)c1O` is reported as 1.1% (enzyme activity, inhibitor; 0.1 µM).
For `O=C(Nc1cnn(-c2csc(C(=O)NC3COC3)c2)c1)Nc1c(F)cccc1Cl`, the remaining activity was 95.5% (enzyme activity, inhibitor; 5 µM).
For `C[C@H](NC(=O)c1cnc2n1[C@](C)(Cc1ccc(C#N)cc1)C(=O)N2c1cc(Cl)c(F)c(Cl)c1)C(=O)NC1(c2ccccn2)CC1`, the remaining binding was 100% (cell-free assay, competition with immobilised ligand; 1 µM).
`CNC(=O)c1cc(Oc2ccc(NC(=O)Nc3ccc(Cl)c(C(F)(F)F)c3)cc2)ccn1` has an inhibition of 39% (enzyme activity, inhibitor; 10 µM).
With `CCN(CC)c1ccc(C2=NNC(=O)CC2C)cc1[N+](=O)[O-]` (stereo not shown) the remaining activity was 85% (enzyme activity, inhibitor; 10 µM).
`FC(F)(F)c1ccc2c(c1)nc(-c1cccnc1)n2C1CC1` gave a remaining binding of 100% (cell-free assay, competition with immobilised ligand; 1 µM).
The remaining activity of `CC(C)(C)c1nc(-c2cccc(NS(=O)(=O)c3c(F)cccc3F)c2F)c(-c2ccnc(N)n2)s1` is reported as 60% (enzyme activity, inhibitor, radiometric; 1 µM).
With `Cn1c2c(c3ccc(Cl)c(Cl)c31)C(C#N)C(C)(C)NC2=O` (stereo not shown) the ΔTm was 0.1 °C (thermal stability, DSF; 10 µM).
`O=C(O)c1cc(-c2ccc(C3CCNCC3)cc2)c2ccc(-c3ccc(C(F)(F)F)cc3)cc2c1` gave a remaining binding of 100% (cell-free assay, competition with immobilised ligand; 1 µM).
With `Cn1c2c(Cl)c(Cl)ccc2c2cc[nH]c(=O)c21` the ΔTm was -0.4 °C (thermal stability, DSF; 10 µM).
`CC(C)(O)c1cncc(-c2nc3ccc(F)cc3n2C2CC2)c1` gave a remaining binding of 100% (cell-free assay, competition with immobilised ligand; 1 µM).
`O=C1NC(=O)c2cc(Nc3ccc(F)cc3)c(Nc3ccc(F)cc3)cc21` gave a remaining signal of 96.3% (cell-free assay; 0.5 µM).
The remaining signal of `Nc1ncnc2occ(-c3ccc(NC(=O)Nc4cc(C(F)(F)F)ccc4F)cc3)c12` is reported as 5.2% (cell-free assay, inhibitor; 20 µM).
For `Cn1c2c(Cl)c(Cl)ccc2c2cn[nH]c(=O)c21`, the ΔTm was -0.1 °C (thermal stability, DSF; 10 µM).
`CCN(CC)CCNC(=O)c1c(C)[nH]c(/C=C2\C(=O)Nc3ccc(F)cc32)c1C` gave an inhibition of 77% (enzyme activity, inhibitor; 0.3 µM).
The ΔTm of `CN1CCC2(CC1)NC(=O)c1c(c3ccc(Cl)c(Cl)c3n1C)C2C#N` (racemic) is reported as 0.1 °C (thermal stability, DSF; 10 µM).
`O=C(Nc1cccnn1)N1CC(C/C=C/c2cncc(Oc3ccc(C(F)(F)F)cn3)n2)C1` gave a remaining binding of 100% (cell-free assay, competition with immobilised ligand; 1 µM).
The remaining activity of `Cc1sc(C(=O)NC2COC2)cc1-n1cc(NC(=O)Nc2c(F)cccc2Cl)cn1` is reported as 80.2% (enzyme activity, inhibitor; 10 µM).
The remaining signal of `Cc1ccc(NC(=O)c2ccc(C)c(C(F)(F)F)c2)cc1C#Cc1nn(C2CCC(O)CC2)c2ncnc(N)c12` (stereo not shown) is reported as 2% (cell-free assay; 10 µM).
The ΔTm of `CCC1(CC)NC(=O)c2c(c3ccc(Cl)c(Cl)c3n2C)C1C#N` (stereo not shown) is reported as 0 °C (thermal stability, DSF; 10 µM).
For `NS(=O)(=O)c1cc(NC(=O)Cc2ccccc2)ccc1Oc1cccc(Cl)c1`, the remaining binding was 100% (cell-free assay, competition with immobilised ligand; 1 µM).
The remaining activity of `COc1cc(Cl)c(C(=O)N[C@@H](CN[C@H]2CC[C@@H](N)CC2)Cc2ccc(C#N)cc2)cc1-c1ccc(CN[C@H](C)c2ccc(C)cc2)o1` is reported as 87% (enzyme activity, inhibitor; 1 µM).
`CS(=O)(=O)c1cc(C2(NC(=O)c3cncc4c3cnn4-c3ccc(F)cc3)CC2)ccn1` has a remaining binding of 100% (cell-free assay, competition with immobilised ligand; 1 µM).
For `Cc1cnc(NC2CCOCC2)nc1-n1cnc(C(=O)NC(CN)c2cc(F)cc(Cl)c2)c1` (stereo not shown), the remaining activity was 97% (enzyme activity, inhibitor, radiometric; 1 µM).
